Key:
[1] = melting temperature; fluorescence melt of hairpins on a sequencing array, two-state fit, raised by 9.35 °C to match UV melts; details: sodium 0.088 M
Outline: (§1)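 To match UV melts, fitted temperatures were raised by 9.35 °C. These fits were bootstrapped two-state models that gave melting temperature and folding enthalpy, combined by inverse variance over four replicates. The input was normalised Cy3 fluorescence of library hairpins with annealed Cy3 and quencher oligos on a sequenced MiSeq flow cell, imaged in 50 mM Na-HEPES pH 8.0, 25 mM NaCl in 2.5 °C steps up to 60 °C.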

[2] = folding enthalpy; higher = less favourable; fluorescence melt of hairpins on a sequencing array, two-state fit; details: sodium 0.088 M
Outline: as §1

Question: What does the source list for GCTCGGGGAAACCCGGGC ((.((((....)))).))?
Answer: Tm [1]: 59.2 °C; folding enthalpy [2]: -34.6 kcal/mol

Question: Which results are given for GCTCGGGGAAACCTGGGC ((.(.((....)).).))?
Answer: Tm [1]: 45.9 °C; folding enthalpy [2]: -18.5 kcal/mol

Question: With GCTCGTACGAAAGTAAGC (((..(((....)))))) as the sequence, how does the Tm [1] read?
Answer: 39.3 °C

Question: And the folding enthalpy [2]?
Answer: -4.48 kcal/mol

Question: What does the source list for GCTCGTCGAAAGACCAGC (((.(((....))).)))?
Answer: Tm [1]: 45.1 °C; folding enthalpy [2]: -15.2 kcal/mol

Question: With GCTCGTGGAAACACGAAC (.(((((....))))).) as the sequence, how does the Tm [1] read?
Answer: 45.2 °C

Question: What about the folding enthalpy [2] of the same sequence?
Answer: -14.6 kcal/mol

Question: For GCTCTAACGAAAGTTAGC (((..(((....)))))), which Tm [1] is on record?
Answer: 33.8 °C

Question: And the folding enthalpy [2]?
Answer: -13.7 kcal/mol

Question: Which results are given for GCTCTAGGAAACCAGAGC (((((.(....).)))))?
Answer: Tm [1]: 44 °C; folding enthalpy [2]: -31.4 kcal/mol

Question: Which Tm [1] does the source give for GCTCTAGGAAACTGGAGC ((((.((....)).)))) here?
Answer: 49.6 °C

Question: What about the folding enthalpy [2] of the same sequence?
Answer: -35.8 kcal/mol

Question: For GCTCTCCGAAAGGAAGC (((.(((....)))))), which Tm [1] is on record?
Answer: 47.8 °C

Question: What about the folding enthalpy [2] of the same sequence?
Answer: -25.8 kcal/mol

Question: Which Tm [1] does the source give for GCTCTCGAAAGAGAAAGC ((((((....)))..))) here?
Answer: 40 °C

Question: And the folding enthalpy [2]?
Answer: -22.6 kcal/mol

Question: What does the source list for GCTCTCGAAAGAGCAAGC ((((((....)))..)))?
Answer: Tm [1]: 42.9 °C; folding enthalpy [2]: -12.2 kcal/mol

Question: Which results are given for GCTCTCGAAAGAGGAAGC ((((((....)))..)))?
Answer: Tm [1]: 38.4 °C; folding enthalpy [2]: -18.8 kcal/mol

Question: For GCTCTCGGAAACGAGAAC (.(((((....))))).), which Tm [1] is on record?
Answer: 41.8 °C

Question: And the folding enthalpy [2]?
Answer: -16 kcal/mol

Question: Which Tm [1] does the source give for GCTCTCGGAAACGAGGGC ((.((((....)))).)) here?
Answer: 58.7 °C

Question: And the folding enthalpy [2]?
Answer: -40 kcal/mol

Question: Which Tm [1] does the source give for GCTCTCTCGAAAGAGAGC (((..(((....)))))) here?
Answer: 60.3 °C

Question: What about the folding enthalpy [2] of the same sequence?
Answer: -26.9 kcal/mol

Question: Which Tm [1] does the source give for GCTCTGAAAAGAGC (((((....))))) here?
Answer: 57.8 °C

Question: And the folding enthalpy [2]?
Answer: -21.6 kcal/mol

Question: With GCTCTGCGAAAGCAAAGC (((.(((....))).))) as the sequence, how does the Tm [1] read?
Answer: 46.1 °C

Question: What about the folding enthalpy [2] of the same sequence?
Answer: -29.9 kcal/mol

Question: With GCTCTGCGAAAGCAATGC ((..(((....)))..)) as the sequence, how does the Tm [1] read?
Answer: 31.6 °C

Question: What about the folding enthalpy [2] of the same sequence?
Answer: -10.5 kcal/mol

Question: For GCTCTGCGAAAGCACCGC ((..(((....)))..)), which Tm [1] is on record?
Answer: 31.8 °C

Question: And the folding enthalpy [2]?
Answer: -8.79 kcal/mol

Question: Which Tm [1] does the source give for GCTCTGCGAAAGCAGCGC ((.((((....)))).)) here?
Answer: 57.6 °C

Question: And the folding enthalpy [2]?
Answer: -17.3 kcal/mol

Question: Which Tm [1] does the source give for GCTCTGCGAAAGCATTGC ((..(((....)))..)) here?
Answer: 40.5 °C

Question: What about the folding enthalpy [2] of the same sequence?
Answer: -14.2 kcal/mol

Question: For GCTCTGCGAAAGCCAAGC (((..((....))..))), which Tm [1] is on record?
Answer: 34.8 °C

Question: And the folding enthalpy [2]?
Answer: -13.9 kcal/mol

Question: What does the source list for GCTCTGCGAAAGCCGGGC ((.(.((....)).).))?
Answer: Tm [1]: 41.7 °C; folding enthalpy [2]: -20.1 kcal/mol

Question: Which results are given for GCTCTGCGAAAGCGGTGC ((.(.((....)).).))?
Answer: Tm [1]: 54.4 °C; folding enthalpy [2]: -19 kcal/mol

Question: Which Tm [1] does the source give for GCTCTGGGAAACTAGAGC (((((.(....).))))) here?
Answer: 49.7 °C

Question: What about the folding enthalpy [2] of the same sequence?
Answer: -51 kcal/mol

Question: What does the source list for GCTCTTCGAAAGAAAAGC (((.(((....))).)))?
Answer: Tm [1]: 34.6 °C; folding enthalpy [2]: -31.4 kcal/mol

Question: For GCTCTTCGAAAGAACAGC (((.(((....))).))), which Tm [1] is on record?
Answer: 34.7 °C

Question: What about the folding enthalpy [2] of the same sequence?
Answer: -22.2 kcal/mol

Question: Which results are given for GCTGAACGAAAGTTTAGC (((.(((....))).)))?
Answer: Tm [1]: 53 °C; folding enthalpy [2]: -31.5 kcal/mol

Question: Which results are given for GCTGAAGAAATTCAGC ((((((....))))))?
Answer: Tm [1]: 54.5 °C; folding enthalpy [2]: -37.6 kcal/mol

Question: What does the source list for GCTGAAGGAAACCTCAGC (((((.(....).)))))?
Answer: Tm [1]: 47 °C; folding enthalpy [2]: -37.2 kcal/mol

Question: For GCTGAAGGAAACTTCGGC ((.((((....)))).)), which Tm [1] is on record?
Answer: 51.3 °C

Question: What about the folding enthalpy [2] of the same sequence?
Answer: -49.4 kcal/mol

Question: For GCTGAAGGAAACTTTGGC ((..(((....)))..)), which Tm [1] is on record?
Answer: 33 °C

Question: What about the folding enthalpy [2] of the same sequence?
Answer: -20 kcal/mol

Question: For GCTGACCGAAAGGTAGC (((.(((....)))))), which Tm [1] is on record?
Answer: 51.7 °C

Question: What about the folding enthalpy [2] of the same sequence?
Answer: -25.5 kcal/mol

Question: With GCTGACCGAAAGGTTAGC (((.(((....))).))) as the sequence, how does the Tm [1] read?
Answer: 58.9 °C

Question: What about the folding enthalpy [2] of the same sequence?
Answer: -33.8 kcal/mol

Question: With GCTGACGAAAGTCCCAGC ((((((....)))..))) as the sequence, how does the Tm [1] read?
Answer: 36.7 °C

Question: And the folding enthalpy [2]?
Answer: -14.2 kcal/mol

Question: For GCTGACGAAAGTCTGAGC ((((((....)))..))), which Tm [1] is on record?
Answer: 43.5 °C

Question: What about the folding enthalpy [2] of the same sequence?
Answer: -20.1 kcal/mol

Question: With GCTGACGGAAACGCCAGC ((((.((....)).)))) as the sequence, how does the Tm [1] read?
Answer: 55.3 °C

Question: And the folding enthalpy [2]?
Answer: -42.1 kcal/mol

Question: With GCTGACGGAAACGTTAGC (((.(((....))).))) as the sequence, how does the Tm [1] read?
Answer: 53.6 °C

Question: What about the folding enthalpy [2] of the same sequence?
Answer: -43 kcal/mol

Question: What does the source list for GCTGACGGAAACGTTGGC ((..(((....)))..))?
Answer: Tm [1]: 47 °C; folding enthalpy [2]: -27.3 kcal/mol

Question: Which Tm [1] does the source give for GCTGAGCGAAAGCACTGC ((.(.((....)).).)) here?
Answer: 49.5 °C

Question: And the folding enthalpy [2]?
Answer: -20 kcal/mol

Question: Which results are given for GCTGAGCGAAAGCGTAGC (((..((....))..)))?
Answer: Tm [1]: 62 °C; folding enthalpy [2]: -21.8 kcal/mol

Question: For GCTGAGCGAAAGCTAAGC (((.(((....))).))), which Tm [1] is on record?
Answer: 56.1 °C

Question: And the folding enthalpy [2]?
Answer: -50.4 kcal/mol

Question: Which Tm [1] does the source give for GCTGAGCGAAAGCTCCGC ((.((((....)))).)) here?
Answer: 57.7 °C

Question: What about the folding enthalpy [2] of the same sequence?
Answer: -19.7 kcal/mol

Question: For GCTGAGCGAAAGCTGGGC ((..(((....)))..)), which Tm [1] is on record?
Answer: 50.3 °C

Question: And the folding enthalpy [2]?
Answer: -19.8 kcal/mol

Question: What does the source list for GCTGAGCGAAAGCTTGGC ((..(((....)))..))?
Answer: Tm [1]: 55.4 °C; folding enthalpy [2]: -20.9 kcal/mol

From the array DNA melting data of Ke et al. (doi:10.1101/2024.01.08.574731)
